In ChEMBL document CHEMBL2401707, “Potentiating 1-(2-hydroxypropyl)-2-styryl-5-nitroimidazole derivatives against antibacterial agents: design, synthesis and biology analysis” (Eur J Med Chem, 2013) one finds IC50, CC50 and Activity data, which are given here for 22 compounds.

Series [1] has as its system Bacillus subtilis. In words: Antibacterial activity against Bacillus subtilis assessed as survival after 24 hrs by MTT assay. It is filed as functional, organism-based. The procedure, abridged:
(§1)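 Broth microdilution in Mueller-Hinton broth. Cells grown to mid-log phase, diluted 10000-fold, and 10⁶ to 10⁷ CFU inoculated per well. Incubated 37 °C for 24 h. Drug-containing medium then added to final 40, 10, 2.5 and 0.25 µg/mL. After 12 h, MTT in PBS added; 4 h later medium discarded and formazan dissolved in DMSO. A490 read; at least three replicates.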
On the technique in general: Tetrazolium assays rely on reduction of a dye to a coloured formazan, in cell work by metabolically active cells.

The test system of series [2] is Pseudomonas aeruginosa. In words: Antibacterial activity against Pseudomonas aeruginosa assessed as survival after 24 hrs by MTT assay. It is filed as functional, organism-based. The gist of the method:
as §1

Series [3] in a line: Cytotoxicity against human macrophages assessed as cell viability after 24 hrs by MTT assay. It counts as cell-based, Macrophage. The procedure, abridged:
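Human macrophages in DMEM with 10% FBS and antimycotic, 1.8×10⁴ cells/well. Exposed to 160, 40, 10, 2.5 and 0.25 µg/mL compound (added in 10% DMSO) for 24 h at 37 °C, 5% CO₂. MTT (2.5 mg/mL) added for a further 4 h, formazan dissolved in DMSO.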

The test system of series [4] is Escherichia coli. The experiment in a line: Antibacterial activity against Escherichia coli assessed as survival after 24 hrs by MTT assay. It is filed as functional, organism-based. The procedure, abridged: as §1
The test system of series [5] is Bacillus thuringiensis. The experiment in a line: Antibacterial activity against Bacillus thuringiensis assessed as survival after 24 hrs by MTT assay. It is filed as functional, organism-based. The gist of the method:
as §1

The nature of series [6]: Inhibition of Escherichia coli FabH overexpressed in Escherichia coli DH10B using holo-ACP as substrate after 1 min. The gist of the method: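 Enzyme was purified by Ni-NTA with imidazole gradient elution and stored in 20 mM Tris pH 7.6, 100 mM NaCl, 1 mM DTT, 20% glycerol. Reaction: 0.5 nM E. coli FabH, 20 mM Na₂HPO₄ pH 7.0, 0.5 mM DTT, 0.25 mM MgCl₂, 2.5 µM holo-ACP, preincubated 1 min. Started with acetyl-CoA, NADH and NADPH mix; ran 19 min. Stopped with ice-cold TCA; ³H incorporation in pellet counted by liquid scintillation. Inhibitors added from DMSO stock, final DMSO ≤2%; IC50 determined.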

Series [7] in a line: Cytotoxicity against human macrophages assessed as morphological changes at 2.5 to 160 ug/mL after 24 hrs by phase contrast microscopic analysis. It is filed as cell-based. Conditions: macrophage. The gist of the method: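 Human macrophages exposed for 24 h to 2.5, 10, 40 and 160 µg/mL, Giemsa-stained and examined by phase contrast microscopy. Morphology compared with untreated control cells. The minimum cytotoxic concentration is the level causing a microscopically detectable alteration of normal cell morphology.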

≈ marks a conversion by molar mass, not a printed value. Where only a bound is given, the exact number is not on record here.

For the compound `CC(O)Cn1c([N+](=O)[O-])cnc1/C=C/c1ccccc1` (centres undefined), the IC50 (commonly the concentration that inhibits the measured activity by half) in series [1] was 78.9 µg/mL (≈ 289 µM); in series [2] it was 28 µg/mL (≈ 102 µM); in series [4] it was greater than 200 µg/mL; in series [5] it was 45.6 µg/mL (≈ 167 µM). The CC50 (commonly the concentration at which the toxic effect on the cells reaches its halfway point) at 24 h in series [3] was 1500 nM.

Consider `COc1ccc(/C=C/c2ncc([N+](=O)[O-])n2CC(C)O)cc1` (centres undefined), for which the IC50 in series [6] turned out to be 9500 nM; in series [1], 12.3 µg/mL (≈ 40.6 µM); in series [2] it was 42.8 µg/mL (≈ 141 µM); in series [4], 46.1 µg/mL (≈ 152 µM); in series [5] it was 13.6 µg/mL (≈ 44.8 µM). In series [3], the CC50 at 24 h is 560 nM.

Take `CC(O)Cn1c([N+](=O)[O-])cnc1/C=C/c1ccc(Br)cc1` (centres undefined): the IC50 in series [1] was found to be 38 µg/mL (≈ 108 µM); in series [2], 15.2 µg/mL (≈ 43.2 µM); in series [4], 50.8 µg/mL (≈ 144 µM); in series [5], 56.2 µg/mL (≈ 160 µM). The CC50 at 24 h in series [3] turned out to be 550 nM.

Take `CC(O)Cn1c([N+](=O)[O-])cnc1/C=C/c1cccc(F)c1` (centres undefined): the IC50 in series [6] was found to be 8900 nM; in series [1] it was 11.8 µg/mL (≈ 40.5 µM); in series [2], 15 µg/mL (≈ 51.5 µM); in series [4], 120 µg/mL (≈ 412 µM); in series [5], 79.2 µg/mL (≈ 272 µM). For the same compound, the cytotoxic concentration (CC50) at 24 h in series [3] amounted to 1030 nM.

As to `CC(O)Cn1c([N+](=O)[O-])cnc1/C=C/c1ccc(Cl)cc1` (centres undefined), the concentration for half-maximal inhibition (IC50) turned out to be 79.5 µg/mL (≈ 258 µM) in series [1], 17.6 µg/mL (≈ 57.2 µM) in series [2], 102 µg/mL (≈ 331 µM) in series [4] and 52.5 µg/mL (≈ 171 µM) in series [5]. For the same compound, the CC50 at 24 h in series [3] came to 980 nM.

As to `CC(O)Cn1c([N+](=O)[O-])cnc1/C=C/c1ccc(F)cc1` (centres undefined), the IC50 is 47.1 µg/mL (≈ 162 µM) in series [1], 24.2 µg/mL (≈ 83.1 µM) in series [2], 45.3 µg/mL (≈ 156 µM) in series [4] and 28.1 µg/mL (≈ 96.5 µM) in series [5]. Moreover, in series [3], the CC50 at 24 h was determined as 420 nM.

Take `CC(O)Cn1c([N+](=O)[O-])cnc1/C=C/c1cccc(Cl)c1` (centres undefined): the half-inhibitory concentration (IC50) in series [1] stood at 55.3 µg/mL (≈ 180 µM); in series [2], 35 µg/mL (≈ 114 µM); in series [4] it was 86.7 µg/mL (≈ 282 µM); in series [5], 21.4 µg/mL (≈ 69.5 µM). The cytotoxic concentration (CC50) at 24 h in series [3] amounted to 520 nM.

`COc1ccccc1/C=C/c1ncc([N+](=O)[O-])n1CC(C)O` (centres undefined): the IC50 in series [1] was determined as 10.5 µg/mL (≈ 34.6 µM); in series [2], 83.8 µg/mL (≈ 276 µM); in series [4], 78.6 µg/mL (≈ 259 µM); in series [5], 19.1 µg/mL (≈ 63 µM). Also, in series [3], the CC50 at 24 h is 480 nM.

With `CC(O)Cn1c([N+](=O)[O-])cnc1/C=C/c1ccc([N+](=O)[O-])cc1` (centres undefined), the IC50 in series [6] was 4600 nM; in series [1], 32.5 µg/mL (≈ 102 µM); in series [2], 5.9 µg/mL (≈ 18.5 µM); in series [4], 36.8 µg/mL (≈ 116 µM); in series [5] it was 11.7 µg/mL (≈ 36.8 µM). Also, the cytotoxic concentration (CC50) at 24 h in series [3] worked out at 410 nM.

In the case of `COc1cccc(/C=C/c2ncc([N+](=O)[O-])n2CC(C)O)c1` (centres undefined), the concentration for half-maximal inhibition (IC50) was determined as 25.7 µg/mL (≈ 84.7 µM) in series [1], 6.7 µg/mL (≈ 22.1 µM) in series [2], 181 µg/mL (≈ 595 µM) in series [4] and 56.2 µg/mL (≈ 185 µM) in series [5]. Also, the CC50 at 24 h in series [3] amounted to 1300 nM.

For `CC(O)Cn1c([N+](=O)[O-])cnc1/C=C/c1cccc(Br)c1` (centres undefined), the IC50 in series [6] was determined as 10800 nM; in series [1], 15.3 µg/mL (≈ 43.4 µM); in series [2], 30.9 µg/mL (≈ 87.7 µM); in series [4], 45.4 µg/mL (≈ 129 µM); in series [5] it was 8.2 µg/mL (≈ 23.3 µM). In addition, the CC50 at 24 h in series [3] is 620 nM.

Take `CC(O)Cn1c([N+](=O)[O-])cnc1/C=C/c1ccccc1F` (centres undefined): the IC50 is 3.4 µg/mL (≈ 11.7 µM) in series [1], 39.4 µg/mL (≈ 135 µM) in series [2], 72.7 µg/mL (≈ 250 µM) in series [4] and 60.3 µg/mL (≈ 207 µM) in series [5]. In addition, in series [3], the half-maximal cytotoxic concentration (CC50) at 24 h turned out to be 1410 nM.

Take `CC(O)Cn1c([N+](=O)[O-])cnc1/C=C/c1ccccc1Cl` (centres undefined): the IC50 in series [6] was 11500 nM; in series [1] it was 7.5 µg/mL (≈ 24.4 µM); in series [2] it was 15.4 µg/mL (≈ 50 µM); in series [4] it was 56.3 µg/mL (≈ 183 µM). Also, in series [3], the 50% cytotoxic concentration (CC50) at 24 h is 480 nM.

In the case of `Cc1ccc(/C=C/c2ncc([N+](=O)[O-])n2CC(C)O)cc1` (centres undefined), the IC50 in series [6] was 78800 nM; in series [1], 8.9 µg/mL (≈ 31 µM); in series [2] it was 22.8 µg/mL (≈ 79.4 µM); in series [4] it was 111 µg/mL (≈ 388 µM); in series [5], 8.6 µg/mL (≈ 29.9 µM). For the same compound, the CC50 at 24 h in series [3] came to 860 nM.

With `CC(O)Cn1c([N+](=O)[O-])cnc1/C=C/c1c(F)cccc1Cl` (centres undefined), the IC50 worked out at 112 µg/mL (≈ 343 µM) in series [1], 5.7 µg/mL (≈ 17.5 µM) in series [2], 119 µg/mL (≈ 365 µM) in series [4] and 6.1 µg/mL (≈ 18.7 µM) in series [5]. In series [3], the half-maximal cytotoxic concentration (CC50) at 24 h came to 710 nM.

Take `CC(O)Cn1c([N+](=O)[O-])cnc1/C=C/c1ccc(Cl)cc1Cl` (centres undefined): the half-inhibitory concentration (IC50) is 58.1 µg/mL (≈ 170 µM) in series [1], 8.7 µg/mL (≈ 25.4 µM) in series [2], 111 µg/mL (≈ 325 µM) in series [4] and 18.8 µg/mL (≈ 54.9 µM) in series [5]. Moreover, the half-maximal cytotoxic concentration (CC50) at 24 h in series [3] worked out at 810 nM.

Regarding `CC(O)Cn1c([N+](=O)[O-])cnc1/C=C/c1ccc(N(C)C)cc1` (centres undefined), the IC50 in series [1] is 56.5 µg/mL (≈ 179 µM); in series [2] it was 75 µg/mL (≈ 237 µM); in series [4] it was 108 µg/mL (≈ 342 µM); in series [5], greater than 200 µg/mL. Besides, in series [3], the 50% cytotoxic concentration (CC50) at 24 h was found to be 680 nM.

Take `CC(O)Cn1c([N+](=O)[O-])cnc1/C=C/c1cccc([N+](=O)[O-])c1` (centres undefined): the half-maximal inhibitory concentration (IC50) in series [6] came out at 5100 nM; in series [1], 31.1 µg/mL (≈ 97.7 µM); in series [2], 32.7 µg/mL (≈ 103 µM); in series [4], 38.8 µg/mL (≈ 122 µM); in series [5] it was 20.6 µg/mL (≈ 64.7 µM). Also, the CC50 at 24 h in series [3] was determined as 430 nM.

For the compound `CC(O)Cn1c([N+](=O)[O-])cnc1/C=C/c1ccccc1Br` (centres undefined), the half-inhibitory concentration (IC50) in series [1] was 6 µg/mL (≈ 17 µM); in series [2], 11.1 µg/mL (≈ 31.5 µM); in series [4], 63.6 µg/mL (≈ 181 µM); in series [5], 11.4 µg/mL (≈ 32.4 µM). For the same compound, the CC50 at 24 h in series [3] worked out at 490 nM.

Consider `CC(O)Cn1c([N+](=O)[O-])cnc1/C=C/c1ccccc1[N+](=O)[O-]` (centres undefined), for which the IC50 in series [6] was determined as 11000 nM; in series [1], 12.3 µg/mL (≈ 38.6 µM); in series [2] it was 7.4 µg/mL (≈ 23.2 µM); in series [4] it was 40.3 µg/mL (≈ 127 µM); in series [5], 72.9 µg/mL (≈ 229 µM). In series [7], the Activity result is listed as “Non-toxic”. Also, the cytotoxic concentration (CC50) at 24 h in series [3] was found to be 1090 nM.

For the compound `CC(O)Cn1c([N+](=O)[O-])cnc1/C=C/c1ccc2ccccc2c1` (centres undefined), the IC50 in series [6] was 43200 nM; in series [1] it was 23.5 µg/mL (≈ 72.7 µM); in series [2] it was 42.1 µg/mL (≈ 130 µM); in series [4], 108 µg/mL (≈ 335 µM); in series [5], 52.2 µg/mL (≈ 161 µM). The CC50 at 24 h in series [3] was 790 nM.

`NC[C@H]1O[C@H](O[C@H]2[C@H](O)[C@@H](O[C@H]3O[C@H](CO)[C@@H](O)[C@H](N)[C@H]3O)[C@H](N)C[C@@H]2N)[C@H](O)[C@@H](O)[C@@H]1O` [KANAMYCIN]: the IC50 in series [6] was found to be 6300 nM; in series [1], 8.9 µg/mL (≈ 18.4 µM); in series [2], 6.8 µg/mL (≈ 14 µM); in series [4] it was 47.3 µg/mL (≈ 97.6 µM); in series [5] it was 9.5 µg/mL (≈ 19.6 µM).
